According to ChEMBL document CHEMBL3593207, “Imidazole clubbed 1,3,4-oxadiazole derivatives as potential antifungal agents” (2015):
≈ marks a conversion by molar mass, not a printed value.

What was measured:
Type in all cases: functional
Candida albicans [1] = assay: Antifungal activity against clinical isolates of Candida albicans 2367 after 48 hrs by disc diffusion assay
Outline: (§1)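 Cells grown in YPD were mixed at 10^3 cells/ml into molten agar (about 40 °C) and poured into plates. Test compound at 1/2×MIC, MIC and 2×MIC was spotted on filter discs on the set agar, with fluconazole and 1% DMSO as positive and vehicle controls. Plates were incubated 48 h at 37 °C, then inhibition zone diameters were recorded in mm.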

Candida albicans [2] = assay: Antifungal activity against clinical isolates of Candida albicans 2779 after 48 hrs by disc diffusion assay; outline: as §1
Candida tropicalis [3] = assay: Antifungal activity against clinical isolates of Candida tropicalis 2029 after 48 hrs by disc diffusion assay; outline: as §1
Candida tropicalis [4] = assay: Antifungal activity against clinical isolates of Candida tropicalis 2356 after 48 hrs by disc diffusion assay; outline: as §1
Candida albicans [5] = assay: Inhibition of ergosterol biosynthesis in Candida albicans ATCC 10261 assessed as ergosterol content after 16 hrs by spectrophotometer analysis; parameters: scale not given: the % may be the effect or the level left
Outline: (§2)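 Cells were pelleted, washed, weighed wet, and saponified in 3 mL 25% alcoholic KOH at 85 °C for 1 h. Sterols were extracted with 1 mL water plus 3 mL n-heptane. Ergosterol content is expressed relative to untreated control cells.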

Candida tropicalis [6] = assay: Inhibition of ergosterol biosynthesis in Candida tropicalis ATCC 750 assessed as ergosterol content after 16 hrs by spectrophotometer analysis; parameters: scale not given: the % may be the effect or the level left; outline: as §2
Candida albicans [7] = assay: Inhibition of ergosterol biosynthesis in Candida albicans 2323 assessed as ergosterol content after 16 hrs by spectrophotometer analysis; parameters: scale not given: the % may be the effect or the level left; outline: as §2
Candida albicans [8] = assay: Inhibition of ergosterol biosynthesis in Candida albicans 2367 assessed as ergosterol content after 16 hrs by spectrophotometer analysis; parameters: scale not given: the % may be the effect or the level left; outline: as §2
Candida albicans [9] = assay: Inhibition of ergosterol biosynthesis in Candida albicans 2779 assessed as ergosterol content after 16 hrs by spectrophotometer analysis; parameters: scale not given: the % may be the effect or the level left; outline: as §2
Candida tropicalis [10] = assay: Inhibition of ergosterol biosynthesis in Candida tropicalis 2029 assessed as ergosterol content after 16 hrs by spectrophotometer analysis; parameters: scale not given: the % may be the effect or the level left; outline: as §2
Candida tropicalis [11] = assay: Inhibition of ergosterol biosynthesis in Candida tropicalis 2356 assessed as ergosterol content after 16 hrs by spectrophotometer analysis; parameters: scale not given: the % may be the effect or the level left; outline: as §2
Candida albicans [12] = assay: Antifungal activity against Candida albicans ATCC 10261 by broth microdilution assay
Outline: (§3)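 CLSI M27-A3 broth microdilution. Compounds diluted to 1 mg/ml in 1% DMSO. Fluconazole (1 mg/ml) served as positive control, 1% DMSO as vehicle control, with media and culture controls. Triplicate at each concentration, repeated thrice. Inocula came from YPDA stocks subcultured in broth for 48 h at 37 °C.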

Candida tropicalis [13] = assay: Antifungal activity against Candida tropicalis ATCC 750 by broth microdilution assay; outline: as §3
Candida albicans [14] = assay: Antifungal activity against clinical isolates of Candida albicans 2323 by broth microdilution assay; outline: as §3
Candida albicans [15] = assay: Antifungal activity against clinical isolates of Candida albicans 2367 by broth microdilution assay; outline: as §3
Candida albicans [16] = assay: Antifungal activity against clinical isolates of Candida albicans 2779 by broth microdilution assay; outline: as §3
Candida tropicalis [17] = assay: Antifungal activity against clinical isolates of Candida tropicalis 2029 by broth microdilution assay; outline: as §3
Candida tropicalis [18] = assay: Antifungal activity against clinical isolates of Candida tropicalis 2356 by broth microdilution assay; outline: as §3
Candida albicans [19] = assay: Antifungal activity against Candida albicans ATCC 10261 after 48 hrs by disc diffusion assay; outline: as §1
Candida tropicalis [20] = assay: Antifungal activity against Candida tropicalis ATCC 750 after 48 hrs by disc diffusion assay; outline: as §1
Candida albicans [21] = assay: Antifungal activity against clinical isolates of Candida albicans 2323 after 48 hrs by disc diffusion assay; outline: as §1

OC(Cn1cncn1)(Cn1cncn1)c1ccc(F)cc1F [FLUCONAZOLE]
inhibition zone (IZ) (Candida albicans [1]): 10 mm
inhibition zone (IZ) (Candida albicans [2]): 13 mm
inhibition zone (IZ) (Candida tropicalis [3]): 11 mm
inhibition zone (IZ) (Candida tropicalis [4]): 8 mm
Activity (Candida albicans [5]): 100%
Activity (Candida tropicalis [6]): 100%
Activity (Candida albicans [7]): 100%
Activity (Candida albicans [8]): 100%
Activity (Candida albicans [9]): 100%
Activity (Candida tropicalis [10]): 100%
Activity (Candida tropicalis [11]): 100%
MIC (Candida albicans [12]): 8 µg/mL (≈ 26.1 µM)
MIC (Candida tropicalis [13]): 16 µg/mL (≈ 52.2 µM)
MIC (Candida albicans [14]): 32 µg/mL (≈ 104 µM)
MIC (Candida albicans [15]): 16 µg/mL (≈ 52.2 µM)
MIC (Candida albicans [16]): 32 µg/mL (≈ 104 µM)
MIC (Candida tropicalis [17]): 32 µg/mL (≈ 104 µM)
MIC (Candida tropicalis [18]): 62 µg/mL (≈ 202 µM)
inhibition zone (IZ) (Candida albicans [19]): 11 mm
inhibition zone (IZ) (Candida tropicalis [20]): 16 mm
inhibition zone (IZ) (Candida albicans [21]): 9 mm
